PLCb3 inh: blocks human PLC-beta3 enzyme activity; Q01970; Purified PLC-beta3, fluorogenic substrate, fluorescence; inhibition, % at 12.2 µM; 0.18% of 370,000 active; AID 720704; in the data active means inhibition above about 11%;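 further: 0% = median of compound wells on plate and 100% = full blocker control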
Tb MetRS inh: Trypanosoma brucei MetRS inhibition; purified T. brucei MetRS, ATP depletion, Kinase-Glo luminescence; inhibition, % at 11.9 µM; 0.4% of 360,000 active; AID 624268;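 active means inhibition above a per-plate cutoff of the control wells' mean inhibition plus 3 SD, cut at about 5.5% in these data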;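 further: 0% = DMSO wells median and 100% = median of wells with control inhibitor compound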
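Material – parasite MetRS enzyme · Medium – HEPES-MgCl2-KCl buffer plus DTT, spermine, BSA, pyrophosphatase · Reagent – ATP, methionine and E. coli bulk tRNA substrates · Times – 15 min enzyme-compound preincubation, 2 h reaction, 10 min detection, 25 °C · Measured by – luminescence of leftover ATP · Evaluation – percent inhibition relative to median high and low control wells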
PLCg1 inh: PLC-gamma1 (human) inhibition, primary screen. P19174. purified PLC-gamma1, fluorogenic substrate, fluorescence. inhibition, % at 12.2 µM. 0.84% of 370,000 active; in the data active means inhibition above about 9.5%
HGIII-sPLA2 inh: Blocks human group III sPLA2 activity. AID 743126. QFRET BODIPY PC-A2 liposome hydrolysis, fluorescence. inhibition, % at 12.2 µM. 0.56% of 370,000 active. Q9NZ20;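 active means inhibition above mean plus 3 SD of compounds lying within the high and low control bounds, cut at about 19% in these data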;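 further: 0% = median of test compound wells and 100% = no enzyme DMSO wells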
sPLA2 confirm: human GIII-sPLA2 inhibition, confirmation. shares compounds with HGIII-sPLA2 inh. recombinant hGIII-sPLA2, BODIPY PC-A2 QFRET fluorescence. inhibition, % at 12.2 µM. 34% of 2,000 active. AID 743280;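 active means mean inhibition across triplicates above the hit cutoff set in the earlier primary screen, cut at about 19% in these data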;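 further: 0% = enzyme with DMSO and 100% = DMSO wells lacking enzyme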
BODIPY interf: 535nm fluorescence interference, HGIII-sPLA2 counter-screen; BODIPY FL product fluorescence interference, QFRET; shares compounds with HGIII-sPLA2 inh; 8.5% of 2,000 active; AID 743282; inhibition, % at 12.2 µM;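 active means average inhibition above the solvent-only control mean plus 3 SD, cut at about 6% in these data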;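 further: 0% = DMSO with substrate plus product and 100% = DMSO with substrate alone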
Active calls of the source: *; nt = no result shown. Compounds with a hit are over-represented: about 1.9% of the library has one in this group of screens.

SMILES	PLCb3 inh	Tb MetRS inh	PLCg1 inh	HGIII-sPLA2 inh	sPLA2 confirm	BODIPY interf
COc1ccc2cc(C3(C)NC(=O)N(CC(=O)Nc4c(C)n(C)n(-c5ccccc5)c4=O)C3=O)ccc2c1 (stereo not given)	-7	0	8	21*	-1	-22
Cc1[nH]n(-c2ccccc2)c(=O)c1N=Nc1ccc2c(c1)OCCO2	3	0	-1	5	nt	nt
O=C(COC(=O)c1cc(=O)c2ccccc2o1)Nc1ccc2ccccc2c1	-5	1	-2	22*	2	-3
CCOC(=O)CCC(NC(=O)CCCC(=O)NC(CCC(=O)OCC)C(=O)OCC)C(=O)OCC (stereo not given)	-3	-1	4	22*	1	-6
O=C(Oc1coc(CSc2ncccn2)cc1=O)c1ccc([N+](=O)[O-])cc1	3	nt	-1	-1	nt	nt
CC(C)(C)c1cc(C(=O)N/N=C/c2ccccc2O)n(-c2ccccc2)n1	-7	0	-9	28*	-4	-19
COC(=O)[C@]1(C)CN(C(=O)OC(C)(C)C)C2=C1C(=O)C[C@@](C)(C(=O)OC(C)(C)C)C2	-1	nt	0	-4	nt	nt
Cc1ccc(NC(=O)NNC(=O)c2cc3ccccc3cc2O)cc1	-133	0	-90	27*	15	-4
O=C(NC(=S)N(CC1CCC1)CC1CCCO1)c1cccc([N+](=O)[O-])c1 (stereo not given)	-5	0	1	20*	20*	-3
C/C(=N/NC(=O)c1ccco1)c1ccc(NC(=O)c2ccc(Br)o2)cc1	-3	1	2	3	nt	nt
Cc1nc2ccc(S(=O)(=O)NCC(=O)N(C)Cc3ccccc3F)cc2s1	-2	nt	-1	7	nt	nt
O=c1c2ccccc2ncn1-c1ccc([N+](=O)[O-])cc1[N+](=O)[O-]	0	-1	2	-6	nt	nt
Cc1ccc(NC(=O)COC(=O)c2cc(Cl)ccc2[N+](=O)[O-])c(C)c1	-3	-1	0	20*	2	-6
Nc1ccc(N=Nc2ccccc2O)c(N)c1	-60	0	-40	21*	56*	21*
CCC(C)[C@H](NC(=O)[C@H](Cc1ccccc1)NC(=O)OC(C)(C)C)C(=O)NCc1ccccc1Br (stereo not given in full)	3	nt	7	20*	-2	-18
CCCCCC[N+](C)(C)CC/C=C1/c2ccccc2Sc2ccc(Cl)cc21	-5	0	2	19*	1	-59
CC(C)CN(C(=O)COC(=O)CCc1nc2ccccc2s1)c1c(N)n(Cc2ccccc2)c(=O)[nH]c1=O	-9	-1	4	19*	9	-9
Cc1ccc(C)c(N2CCN(CC3CCCCC3)CC2)c1	1	0	2	21*	15	-12
NC(=O)c1ccc(NC(=O)CSc2nnc(-c3ccccc3)n2-c2ccccc2)cc1	2	nt	1	-5	nt	nt
COc1ccc(C2CC(=O)C(c3ccc4ccccc4c3)=CN2Cc2ccccc2)cc1 (stereo not given)	-100	nt	-86	-2	nt	nt
COc1ccc(-n2sc3c(c2=S)-c2cc(OC)ccc2NC3(C)C)cc1	2	0	4	27*	12	8.1*
COc1ccc(C(=O)NC(=S)Nc2ccccc2N2CCOCC2)cc1Br	2	0	1	1	nt	nt
C#CCN(Cc1ccco1)C(=O)c1nnc2c3ccccc3n(S(=O)(=O)c3ccc(C)cc3)c2n1	-22	nt	-17	-3	nt	nt
CC(C1CC2CCC1C2)N1CC(O)=C(c2nc3ccccc3[nH]2)C1=N (stereo not given)	-33	-1	-21	28*	21*	-4
Cc1ccccc1C(=O)NNC(=S)NC(=O)c1ccccc1	1	0	-1	17	nt	nt
C[N+](C)(C)CCCCCC[N+](C)(C)C	3	-1	3	3	nt	nt
CC(C)=C1C2CCC1C1C(=O)N(c3nccs3)C(=O)C21 (stereo not given)	-3	0	1	21*	3	-2
COc1ccccc1NC(=O)OCCN1CCCC12CCC(c1ccccc1)CC2 (stereo not given)	-1	nt	-2	-1	nt	nt
CN(C)c1cccc(-c2cnc(N3CCC(C(N)=O)CC3)nc2)c1	-42	nt	-28	2	nt	nt
O=C1c2cccc(NCCCNCCO)c2C(=O)c2cccc(NCCCNCCO)c21	-7	0	0	27*	25*	-30

Source: PubChem
